For one assay, the system named is Aspergillus niger. In words: Antifungal activity against Aspergillus niger ATCC 9029 up to 250 ug/mL by agar dilution method. Type of assay: functional, organism-based. The method in brief: (§1)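 Agar dilution in Saboureaud-chloramphenicol agar wells. Test agents from DMSO stocks were serially diluted twofold to final 0.10–250 µg/mL, with DMSO ≤2% final. Each well got 5 µL of yeast cell or spore suspension (spores at 10⁶ CFU/mL). Ketoconazole and amphotericin B served as positive controls, with a drug-free blank. Plates were held at 30 °C for 24, 48 or 72 h, set by control growth. MIC = lowest concentration with no visible growth.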
For orientation: In agar dilution the substance is mixed into plates at graded concentrations.

Another assay has as its system Aspergillus flavus. Kind of assay: Antifungal activity against Aspergillus flavus ATCC 9170 up to 250 ug/mL by agar dilution method. Type of assay: functional, organism-based. The method in brief:
as §1

A further assay relates to Candida albicans. Kind of assay: Antifungal activity against Candida albicans ATCC 10231 up to 250 ug/mL by agar dilution method. Type of assay: functional, organism-based. The method in brief: as §1
Another assay has as its system Epidermophyton floccosum. In words: Antifungal activity against Epidermophyton floccosum C114 after 15 days by agar dilution method. In kind it is functional. The settings on record: 360 h. The essentials:
(§2)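 Dermatophytes were kept on Saboureaud dextrose agar slopes and subcultured every 15 days. Spore suspensions were set to 10⁶ CFU/mL, and 5 µL went into Saboureaud-chloramphenicol agar wells. Wells held twofold dilutions from DMSO stocks, final 0.10–250 µg/mL, DMSO ≤2%. Ketoconazole and amphotericin B were positive controls, with a drug-free blank. Incubation was at 30 °C for up to 15 days. MIC = lowest concentration with no visible growth.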

The test system of the next assay is Aspergillus fumigatus. In words: Antifungal activity against Aspergillus fumigatus ATCC 26934 up to 250 ug/mL by agar dilution method. Type of assay: functional, organism-based. The essentials:
as §1

A further assay relates to Saccharomyces cerevisiae. Kind of assay: Antifungal activity against Saccharomyces cerevisiae ATCC 9763 up to 250 ug/mL by agar dilution method. In kind it is functional, organism-based. The method in brief: as §1
The test system of the next assay is Microsporum canis. In words: Antifungal activity against Microsporum canis C112 after 15 days by agar dilution method. Type of assay: functional. The settings on record: 360 h. The method in brief:
as §2

The test system of assay [1] is Trichophyton mentagrophytes. In words: Antifungal activity against Trichophyton mentagrophytes ATCC 9972 after 15 days by agar dilution method. In kind it is functional. To be noted: ATCC 9972, 360 h. The essentials: as §2
For a further assay, the system named is Nannizzia gypsea. Kind of assay: Antifungal activity against Microsporum gypseum C115 after 15 days by agar dilution method. In kind it is functional. To be noted: 360 h. The method in brief:
as §2

The next assay relates to Trichophyton rubrum. In words: Antifungal activity against Trichophyton rubrum C113 after 15 days by agar dilution method. In kind it is functional. The settings on record: 360 h. The method in brief: as §2
Another assay deals with Cryptococcus neoformans. In words: Antifungal activity against Cryptococcus neoformans ATCC 32264 up to 250 ug/mL by agar dilution method. In kind it is functional, organism-based. The method in brief:
as §1

This note sets out measurements from ChEMBL document CHEMBL1145694, “In vitro evaluation of antifungal properties of 8.O.4'-neolignans” (1997).

Values after ≈ are worked out from the molar mass of the structure shown. Active and inactive are the calls of the source. The rule behind the calls is not given here.

Usually MIC stands for the lowest concentration that inhibits growth of the organism. The low end stands for a more susceptible organism, the high end for a less susceptible organism. Consider `C=CCc1ccc(O[C@@H](C)[C@@H](O)c2ccc(OC)c(OC)c2)c(OC)c1` (racemic), for which the outcome with Aspergillus niger, with Aspergillus flavus, in the assay on Candida albicans, in the assay on Aspergillus fumigatus, in the assay with Saccharomyces cerevisiae and with Cryptococcus neoformans was inactive. For the same molecule, the MIC came out at 25 µg/mL (≈ 69.7 µM) against Epidermophyton floccosum; 20 µg/mL (≈ 55.8 µM) against Microsporum canis; 40 µg/mL (≈ 112 µM) in [1]; 60 µg/mL (≈ 167 µM) against Nannizzia gypsea; 20 µg/mL (≈ 55.8 µM) against Trichophyton rubrum.

On to `C/C=C/c1ccc(O[C@H](C)[C@@H](O)c2ccc(OC)c(OC)c2)c(OC)c1` (racemic), for which the result with Aspergillus niger, with Aspergillus flavus, in the assay on Candida albicans, in the assay with Aspergillus fumigatus, in the assay on Saccharomyces cerevisiae and in the assay on Cryptococcus neoformans was inactive. Besides, the MIC in the assay on Epidermophyton floccosum was found to be 70 µg/mL (≈ 195 µM); in the assay with Microsporum canis, 50 µg/mL (≈ 139 µM); in assay [1], 150 µg/mL (≈ 418 µM); against Nannizzia gypsea, 50 µg/mL (≈ 139 µM); in the assay on Trichophyton rubrum, 20 µg/mL (≈ 55.8 µM).

For the molecule `C=CCc1cc(OC)c(O[C@@H](C)[C@@H](O)c2ccc3c(c2)OCO3)c(OC)c1` (racemic), the outcome in the assay on Aspergillus niger, in the assay on Aspergillus flavus, in the assay on Candida albicans, in the assay with Aspergillus fumigatus, in the assay on Saccharomyces cerevisiae and in the assay with Cryptococcus neoformans was inactive. Also, the MIC against Epidermophyton floccosum is 15 µg/mL (≈ 40.3 µM); against Microsporum canis, 80 µg/mL (≈ 215 µM); in assay [1], 200 µg/mL (≈ 537 µM); in the assay with Nannizzia gypsea it was 40 µg/mL (≈ 107 µM); in the assay on Trichophyton rubrum, 20 µg/mL (≈ 53.7 µM).

In the case of `C=CCc1ccc(O[C@H](C)[C@@H](O)c2ccc(OC)c(OC)c2)c(OC)c1` (racemic), the result with Aspergillus niger, with Aspergillus flavus, in the assay with Candida albicans, in the assay on Aspergillus fumigatus, in the assay with Saccharomyces cerevisiae and with Cryptococcus neoformans was inactive. The minimal inhibitory concentration (MIC) in the assay on Epidermophyton floccosum is 15 µg/mL (≈ 41.8 µM); in the assay with Microsporum canis, 250 µg/mL (≈ 697 µM); in assay [1] it was over 250 µg/mL; with Nannizzia gypsea it was over 250 µg/mL; against Trichophyton rubrum, 250 µg/mL (≈ 697 µM).

As for `C/C=C/c1ccc(O[C@H](C)[C@@H](O)c2cc(OC)c(OC)c(OC)c2)c(OC)c1` (racemic), the result in the assay on Aspergillus niger, in the assay on Aspergillus flavus, in the assay on Candida albicans, in the assay on Aspergillus fumigatus, in the assay with Saccharomyces cerevisiae and in the assay on Cryptococcus neoformans was inactive. In addition, the MIC with Epidermophyton floccosum was determined as 25 µg/mL (≈ 64.4 µM); in the assay on Microsporum canis it was 60 µg/mL (≈ 154 µM); in [1], 80 µg/mL (≈ 206 µM); against Nannizzia gypsea, 60 µg/mL (≈ 154 µM); with Trichophyton rubrum it was 50 µg/mL (≈ 129 µM).

With `C/C=C/c1ccc(O[C@@H](C)[C@@H](O)c2cc(OC)c(OC)c(OC)c2)c(OC)c1` (racemic), the outcome with Aspergillus niger, with Aspergillus flavus, in the assay on Candida albicans, with Aspergillus fumigatus, with Saccharomyces cerevisiae and in the assay with Cryptococcus neoformans was inactive. In addition, the MIC against Epidermophyton floccosum was 50 µg/mL (≈ 129 µM); against Microsporum canis, over 250 µg/mL; in assay [1] it was over 250 µg/mL; against Nannizzia gypsea it was over 250 µg/mL; against Trichophyton rubrum, 125 µg/mL (≈ 322 µM).

As to `C[C@@H]1[C@H](O)[C@@H](C)/C=C/C=C/C=C/C=C/C=C/C=C/C=C/[C@H](O[C@@H]2O[C@H](C)[C@@H](O)[C@H](N)[C@@H]2O)C[C@@H]2O[C@](O)(C[C@@H](O)C[C@@H](O)[C@H](O)CC[C@@H](O)C[C@@H](O)CC(=O)O[C@H]1C)C[C@H](O)[C@H]2C(=O)O` [AMPHOTERICIN B], the MIC in the assay on Epidermophyton floccosum is 0.3 µg/mL (≈ 0.325 µM).

Take `CC(=O)N1CCN(c2ccc(OCC3COC(Cn4ccnc4)(c4ccc(Cl)cc4Cl)O3)cc2)CC1` (stereo not drawn) [KETOCONAZOLE]: in the assay with Epidermophyton floccosum, inhibition of growth (MIC) required 15 µg/mL (≈ 28.2 µM). Compared with the last molecule, the MIC is about 50-fold higher.
